Data set [1] deals with HaCaT. Description: Antihyperproliferative activity against human HaCaT cells after 48 hrs by MTT assay. The format is functional, cell-based. In outline:
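HaCaT keratinocytes (mycoplasma-negative) exposed to compounds for 48 h, then MTT added (5 mg/mL stock in PBS) for 2 h at 37 °C. Formazan dissolved in DMSO and read at 570 nm, with 630 nm background. Inhibition = (1 − test/control) × 100, from test means (N = 3) against controls (N = 6-8). IC50 by nonlinear regression.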
In general terms: Tetrazolium dyes change colour on reduction, which living cells bring about.

Data set [2] concerns the target NAD(P)H dehydrogenase [quinone] 1 (Homo sapiens) (UniProt P15559). In words: Induction of recombinant human NQO-1-mediated superoxide generation assessed as two-electron reduction of compound by measuring SOD-inhibitable reduction of cytochrome c per unit enzyme at […] by spectrophotometric analysis (reference value: 0.2 +/- 0.1 micromol/L/min).
Data set [3] deals with T1, NADPH--cytochrome P450 reductase (Homo sapiens, UniProt P16435).
T1 sequence (P16435 whole entry): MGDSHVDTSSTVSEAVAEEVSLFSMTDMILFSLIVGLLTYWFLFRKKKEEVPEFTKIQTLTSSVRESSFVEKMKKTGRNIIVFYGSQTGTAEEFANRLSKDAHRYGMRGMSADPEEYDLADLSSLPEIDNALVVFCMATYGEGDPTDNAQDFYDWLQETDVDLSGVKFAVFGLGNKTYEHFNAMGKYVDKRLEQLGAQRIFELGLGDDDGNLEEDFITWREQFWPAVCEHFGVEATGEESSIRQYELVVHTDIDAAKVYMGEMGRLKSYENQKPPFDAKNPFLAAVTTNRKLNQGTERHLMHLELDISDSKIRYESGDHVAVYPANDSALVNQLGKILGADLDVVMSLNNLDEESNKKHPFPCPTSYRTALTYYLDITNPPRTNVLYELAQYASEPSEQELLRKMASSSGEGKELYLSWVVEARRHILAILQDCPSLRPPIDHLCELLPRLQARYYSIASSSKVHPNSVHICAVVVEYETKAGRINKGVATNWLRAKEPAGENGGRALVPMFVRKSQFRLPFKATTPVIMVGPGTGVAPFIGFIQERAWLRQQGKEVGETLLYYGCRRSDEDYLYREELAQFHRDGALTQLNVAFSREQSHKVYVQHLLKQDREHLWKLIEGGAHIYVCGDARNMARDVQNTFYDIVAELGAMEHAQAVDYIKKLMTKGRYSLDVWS
Description: Induction of recombinant human CPR-mediated superoxide generation assessed as one-electron reduction of compound by measuring SOD-inhibitable reduction of succinoylated cytochrome c per 2 mU enzyme at […] by spectrophotometric analysis (reference value: 0.2 +/- 0.1 micromol/L/min).

In data set [4] the test system is HaCaT. In words: Induction of superoxide generation in human HaCaT cells assessed as 2-OH-E+ oxidized product formation by measuring mean fluorescence intensity at 50 umol/L after 30 mins by flow cytometry (reference value: 7.1 +/- 5.2). The format is functional. For orientation: A flow cytometer gives signals particle by particle.
Data set [5] has as its system HaCaT. In words: Induction of superoxide generation in human HaCaT cells assessed as 2-OH-E+ oxidized product formation by measuring mean fluorescence intensity at 5 umol/L after 18 hrs by flow cytometry (reference value: 367.5 +/- 80.1). It counts as functional. The gist of the method: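 HaCaT keratinocytes grown in DMEM with 10% FBS and penicillin/streptomycin for 24 h at 37 °C, then exposed to test compound (5 µM, 0.1% DMSO final) for 18 h. DHE was added and loaded for 30 min, with shaking for the first 5 min, in the dark. Cells were trypsinized and read by flow cytometry (488 nm excitation, FL2 550–600 nm), 10 000 live cells, dead cells gated out. Read-out is MFI versus DMSO control; triplicate.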

The test system of data set [6] is HaCaT. Description: Induction of superoxide generation in human HaCaT cells assessed as 2-OH-E+ oxidized product formation by measuring mean fluorescence intensity at 5 umol/L preincubated with 5 umol/L NQO-1 inhibitor dicoumarol for 25 mins followed by compound treatment measured after 18 hrs by flow cytometry (reference value: 407.59 +/- 68.7). The format is functional. In outline:
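HaCaT cells were cultured as for the chronic assay and preincubated 25 min with dicoumarol (5 µmol/L) before test compound was added. DHE was loaded for 30 min in the dark, then cells were trypsinized. 2-OH-E+ fluorescence was read by flow cytometry in FL2 (550–600 nm) on 10 000 live cells, dead cells gated out, as MFI against DMSO control. Triplicate.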

For data set [7], the system named is HaCaT. In words: Induction of apoptosis in human HaCaT cells at 5 umol/L after 18 hrs by 7-AAD staining based flow cytometry (reference value: 3 +/- 1%). It counts as functional.
The subject of data set [8] is HaCaT. Description: Induction of apoptosis in human HaCaT cells at 5 umol/L preincubated with 5 umol/L NQO-1 inhibitor dicoumarol for 25 mins followed by compound treatment measured after 18 hrs by 7-AAD staining based flow cytometry (reference value: 4.3 +/- 2.6%). More on the design: scale not given: the % may be the effect or the level left. The format is functional.

Usually IC50 stands for the concentration that gives 50% inhibition.

NAD(P)H dehydrogenase [quinone] 1 (Homo sapiens), sequence (P15559 whole entry): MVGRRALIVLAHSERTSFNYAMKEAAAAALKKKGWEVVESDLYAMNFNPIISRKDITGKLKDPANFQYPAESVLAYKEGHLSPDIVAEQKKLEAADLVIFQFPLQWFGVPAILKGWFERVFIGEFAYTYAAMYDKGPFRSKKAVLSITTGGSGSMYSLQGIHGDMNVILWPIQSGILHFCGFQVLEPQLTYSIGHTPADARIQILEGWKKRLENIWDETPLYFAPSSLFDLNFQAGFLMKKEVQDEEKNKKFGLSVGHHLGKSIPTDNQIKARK

Turning to `CCc1nnc(-c2cc3c(s2)C(=O)c2ccccc2C3=O)s1`, in the data set with HaCaT [1], the IC50 was over 15 µM. On to `Cc1cc2c(s1)C(=O)c1ccccc1C2=O`, for which the Activity was 0.3 µmol/L/min in data set [2], 1.1 µmol/L/min in data set [3], 4.3% in the data set with HaCaT [7] and 4.3% in the data set on HaCaT [8]. In addition, the midpoint of inhibition in the data set on HaCaT [1], the IC50, lay at 5.2 µM. Moreover, the Flu intensity was 11.5 in the data set on HaCaT [4], 517 with HaCaT [5] and 633.5 in the data set on HaCaT [6]. With `O=C1c2ccccc2C(=O)c2sccc21` [THIOPHENONAPHTHOQUINONE], the Activity in data set [2] was 1.2 µmol/L/min; in data set [3] it was 1.2 µmol/L/min; with HaCaT [7], 4%; with HaCaT [8] it was 7.4%. The Flu intensity with HaCaT [4] came to 10.5; in the data set on HaCaT [5], 552.7; with HaCaT [6] it was 583.3. For `CCc1noc(-c2ccc3ccccc3c2)n1`, in the data set with HaCaT [1], the IC50 is over 30 µM. Still for that read-out and setting: then `CCc1noc(-c2cc3c(s2)Cc2ccccc2C3=O)n1`, with 7.3 µM; and `O=C1c2ccccc2C(=O)c2sc(-c3nnc(-c4ccccc4)o3)cc21`, with over 30 µM; and `Cc1nnc(-c2cc3c(s2)C(=O)c2ccccc2C3=O)o1`, with 0.08 µM. Still for that read-out and setting: under `CCc1noc(-c2cc3c(OC)ccc(OC)c3s2)n1` stands over 30 µM; under `COc1ccc(C(=O)Nc2cc3c(s2)C(=O)c2ccccc2C3=O)cc1`, 1.1 µM; under `CCc1noc(-c2cc3cc4ccccc4cc3s2)n1`, over 30 µM.

`COC(=O)c1cc2c(s1)C(=O)c1ccccc1C2=O` displayed an IC50 with HaCaT [1] of 0.71 µM. Take `O=C1c2ccccc2C(=O)c2sc(-c3nncs3)cc21`: the half-inhibitory concentration (IC50) in the data set with HaCaT [1] is 0.3 µM. Still for that read-out and setting: under `CCc1noc(C2=CC(=O)c3ccccc3C2=O)n1` stands over 30 µM; under `O=C(O)c1cc2c(s1)C(=O)c1ccccc1C2=O`, over 30 µM; under `CCc1nnc(-c2cc3c(s2)C(=O)c2ccccc2C3=O)o1`, 0.15 µM. The same measure, in the same setting: then `O=C1c2ccccc2C(=O)c2sc(-c3nnco3)cc21`, with 0.22 µM; and `CCc1noc(-c2cc3c(OC)c4ccccc4cc3s2)n1`, with over 30 µM. Still for that read-out and setting: under `CCc1noc(-c2ccc(C(=O)c3ccccc3)s2)n1` stands over 30 µM. For the compound `CN/N=C/c1cc2c(s1)C(=O)c1ccccc1C2=O`, the IC50 in the data set with HaCaT [1] was over 30 µM. Still for that read-out and setting: under `CCc1noc(-c2ccc3c(c2)C(=O)c2ccccc2C3=O)n1` stands over 30 µM. Turning to `CCc1noc(-c2cc3c(s2)C(=O)c2ccccc2C3=O)n1`, the Activity was found to be 0.5 µmol/L/min in data set [2], 0.9 µmol/L/min in data set [3], 39.3% with HaCaT [7] and 6.9% in the data set with HaCaT [8]. Moreover, the IC50 in the data set on HaCaT [1] is 0.36 µM. For the same compound, the Flu intensity in the data set on HaCaT [4] is on record as 25.2; in the data set on HaCaT [5], 930.1; with HaCaT [6] it was 558.7. `O=C(Nc1cc2c(s1)C(=O)c1ccccc1C2=O)c1ccccc1` gave an IC50 with HaCaT [1] of 2.3 µM. The same measure, in the same setting: under `CCc1noc(-c2cc3oc4ccccc4c(=O)c3s2)n1` stands over 30 µM. Still for that read-out and setting: under `O=C(/C=C/c1cc2c(s1)C(=O)c1ccccc1C2=O)c1ccccc1` stands over 30 µM; under `Cc1nnc(-c2cc3c(s2)C(=O)c2ccccc2C3=O)s1`, 3.7 µM; under `CCc1noc(-c2ccc3c(=O)c4ccccc4oc3c2)n1`, over 30 µM. `CCc1noc(-c2cc3c(s2)C(=O)C=CC3=O)n1` returned a half-maximal inhibitory concentration (IC50) with HaCaT [1] of 11 µM. On the same count and under the same terms, under `CCc1noc(-c2cc3c(OC)c4ccccc4c(OC)c3s2)n1` stands 6.7 µM.

`N#Cc1cc2c(s1)C(=O)c1ccccc1C2=O` showed an IC50 with HaCaT [1] of 0.46 µM. Compound `CCC(=O)Nc1cc2c(s1)C(=O)c1ccccc1C2=O` registered an IC50 with HaCaT [1] of 9.6 µM. On the same count and under the same terms, under `O=Cc1cc2c(s1)C(=O)c1ccccc1C2=O` stands 1.2 µM; under `CCc1noc(-c2ccccc2)n1`, over 30 µM.

`CCc1nc(-c2ccc3c(c2)C(=O)c2ccccc2C3=O)no1` displayed an IC50 with HaCaT [1] of over 30 µM. On the same count and under the same terms, then `CCc1noc(-c2cc3ccccc3s2)n1`, with over 30 µM. On the same count and under the same terms, under `O=C1c2ccccc2C(=O)c2c([N+](=O)[O-])csc21` stands 1.1 µM; under `CC(C)C(=O)Nc1cc2c(s1)C(=O)c1ccccc1C2=O`, 3.3 µM. For `CCc1noc(-c2ccc3c(c2)C(=O)C=CC3=O)n1`, the IC50 in the data set on HaCaT [1] was determined as 14 µM.

With `Nc1cc2c(s1)C(=O)c1ccccc1C2=O`, the Activity in data set [2] is 0.8 µmol/L/min; in data set [3] it was 1.1 µmol/L/min; in the data set on HaCaT [7] it was 5.6%; in the data set on HaCaT [8], 3.2%. Further, the 50% inhibitory concentration (IC50) in the data set with HaCaT [1] is over 30 µM. In addition, the Flu intensity with HaCaT [4] amounted to 76.7; in the data set on HaCaT [5] it was 518; in the data set with HaCaT [6] it was 502.3. Regarding `CC(=O)/C=C/c1cc2c(s1)C(=O)c1ccccc1C2=O`, the IC50 with HaCaT [1] was over 30 µM. Same read-out and setting: under `CCc1noc(-c2ccc3sc4ccccc4c(=O)c3c2)n1` stands over 30 µM; under `CCCC(=O)Nc1cc2c(s1)C(=O)c1ccccc1C2=O`, 5.7 µM.

`CCc1nc(-c2cc3c(s2)C(=O)c2ccccc2C3=O)no1` had a half-maximal inhibitory concentration (IC50) with HaCaT [1] of 0.58 µM. Same read-out and setting: then `CCCCc1nnc(-c2cc3c(s2)C(=O)c2ccccc2C3=O)o1`, with 1.9 µM. Same read-out and setting: under `CCc1noc(-c2cccs2)n1` stands over 30 µM; under `NNC(=O)c1cc2c(s1)C(=O)c1ccccc1C2=O`, 1.7 µM.

In the case of `CC(=O)c1cc2c(s1)C(=O)c1ccccc1C2=O`, the Activity in data set [2] amounted to 0.8 µmol/L/min; in data set [3], 1.2 µmol/L/min; in the data set on HaCaT [7], 4.2%; in the data set with HaCaT [8], 3.7%. Moreover, the Flu intensity in the data set with HaCaT [4] amounted to 19.2; in the data set on HaCaT [5] it was 500; in the data set with HaCaT [6] it was 434.5.

For `CCc1noc(-c2ccc(C(C)=O)cc2)n1`, the IC50 in the data set on HaCaT [1] was over 30 µM. Still for that read-out and setting: under `CCc1noc(C=C2c3ccccc3C(=O)c3ccccc32)n1` stands 6.5 µM. For the compound `O=C1c2ccccc2C(=O)c2sc([N+](=O)[O-])cc21`, the Activity in data set [2] came to 4.6 µmol/L/min; in data set [3], 2 µmol/L/min; in the data set with HaCaT [7] it was 5.6%; in the data set on HaCaT [8], 3.4%. In addition, in the data set on HaCaT [1], the IC50 was 1.8 µM. Further, the Flu intensity with HaCaT [4] was determined as 138; in the data set with HaCaT [5], 973.8; with HaCaT [6] it was 1022.

In turn, `O=C1c2ccccc2C(=O)c2sc(-c3nnn[nH]3)cc21` displayed an IC50 in the data set on HaCaT [1] of over 30 µM. On the same count and under the same terms, then `CCc1noc(-c2cc(C(C)=O)cs2)n1`, with over 30 µM; and `O=C1c2ccccc2C(=O)c2sc(/C=N/Nc3ccccc3)cc21`, with over 30 µM. Regarding `CC1=CC(=O)c2ccccc2C1=O` [MENADIONE], the Activity in data set [2] came out at 1 µmol/L/min; in data set [3] it was 2.1 µmol/L/min; with HaCaT [7], 4.8%; in the data set with HaCaT [8], 3.1%. Besides, the Flu intensity in the data set on HaCaT [4] came to 44; with HaCaT [5], 431.9; in the data set on HaCaT [6] it was 457.2.

Values taken from ChEMBL document CHEMBL4020720, “Oxadiazole-substituted naphtho[2,3-b]thiophene-4,9-diones as potent inhibitors of keratinocyte hyperproliferation. Structure-activity relationships of the tricyclic quinone skeleton and the oxadiazole substituent” (Eur J Med Chem, 2017).
